Measurements: ChEMBL document CHEMBL2021768, “Syntheses of [12]aneN₃-oligopeptide conjugates as effective DNA condensation agents” (Bioorg Med Chem, 2012)
Calls of active or inactive are those of the source. The calls are words filed in the database; no cut-off is given here. Residues, ends and D or L forms follow the SMILES beside them.

How the values were obtained:
Nucleic Acid [1] = assay: Induction of Escherichia coli pUC18 DNA condensation assessed as retardation of DNA migration at 500 uM after 1 hr by agarose gel electrophoresis; type: nucleic-acid assay
Procedure, shortened: (§1)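 Supercoiled pUC18 plasmid treated with conjugate in Tris–HCl (50 mM, pH 7.4), then incubated 1 h at 37 °C. Agarose gel electrophoresis compared with a DNA-alone lane. Retardation was judged by loss of supercoiled DNA migration.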

Nucleic Acid [2] = assay: Induction of Escherichia coli pUC18 condensation assessed as retardation of DNA migration at 150 uM after 1 hr by agarose gel electrophoresis in presence of 50 to 400 mM NaCl; type: nucleic-acid assay
Nucleic Acid [3] = assay: Induction of Escherichia coli pUC18 condensation assessed as hydrodynamic diameters of DNA nanoparticles at 50 to 250 uM after 5 mins by dynamic laser light scattering analysis; type: nucleic-acid assay
Procedure, shortened: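 pUC18 DNA at 9 μg/mL in Tris buffer (50 mM, pH 7.4) with conjugate, left 5 min at room temperature. Dynamic light scattering at 90° and 25 °C. Ten runs per solution, averaged and reported as mean ± S.D.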

Nucleic Acid [4] = assay: Reversible Escherichia coli pUC18 condensation assessed as DNA migration at 250 uM after 1 hr by agarose gel electrophoresis in presence of 200 mM NaCl; type: nucleic-acid assay
[5] = Cytotoxicity against human HepG2 cells assessed as cell viability at 250 uM after 24 hrs by MTT assay; type: cell-based; settings: read-out: Activity
Procedure, shortened: (§2)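 MTT assay. HepG2 grown in DMEM with 15% FBS, T98G in MEM with 10% FBS, 37 °C, 5% CO2. Cells seeded at 5 × 10⁵ per well and cultured 24 h, then exposed to compound for 24 h. MTT (5 mg/mL stock) added for 4 h, formazan dissolved in DMSO, absorbance read at 490 nm. Viability taken relative to controls from four parallel tests.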

Nucleic Acid [6] = assay: Binding affinity to calf thymus DNA assessed as fluorescence quenching after 1 min by ethidium bromide displacement assay; type: nucleic-acid assay; settings: Bos taurus
Procedure, shortened: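 Calf thymus DNA (100 μM) pretreated with ethidium bromide (10 μM), then conjugate added. Tris buffer (50 mM, pH 7.4), room temperature. Incubated 1 min before reading fluorescence, excitation 537 nm. Apparent binding constant (K_app) derived from the quenching curve.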

Nucleic Acid [7] = assay: Induction of Escherichia coli pUC18 condensation assessed as retardation of DNA migration at 250 uM after 1 hr by agarose gel electrophoresis; type: nucleic-acid assay; procedure, shortened: as §1
Nucleic Acid [8] = assay: Induction of Escherichia coli pUC18 condensation assessed as diameters of DNA nanoparticles at 250 uM after 1 hr by atomic force microscopy; type: nucleic-acid assay
Procedure, shortened: (§3)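 pUC18 diluted to 9 μg/mL in Tris (5 mM, pH 7.4) with 1 mM MgCl2 plus conjugate, equilibrated 1 h at 37 °C. Sample spotted for 5 min on mica pretreated with 10 mM NiCl2, then rinsed and dried under argon. Imaged in air at room temperature by tapping-mode AFM with Si tips at 1–3 Hz.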

[9] = Cytotoxicity against human T98G cells assessed as cell viability at 250 uM after 24 hrs by MTT assay; type: cell-based; settings: read-out: Activity; procedure, shortened: as §2
Nucleic Acid [10] = assay: Induction of Escherichia coli pUC18 condensation assessed as diameters of DNA nanoparticles at 150 uM after 1 hr by atomic force microscopy; type: nucleic-acid assay; procedure, shortened: as §3
Nucleic Acid [11] = assay: Induction of Escherichia coli pUC18 condensation assessed as retardation of DNA migration at 200 uM after 1 hr by agarose gel electrophoresis; type: nucleic-acid assay; procedure, shortened: as §1
Nucleic Acid [12] = assay: Reversible Escherichia coli pUC18 condensation assessed as DNA migration at 150 uM after 1 hr by agarose gel electrophoresis in presence of 200 mM NaCl; type: nucleic-acid assay
Nucleic Acid [13] = assay: Induction of Escherichia coli pUC18 condensation assessed as retardation of DNA migration at 220 uM after 1 hr by agarose gel electrophoresis in presence of 50 to 400 mM NaCl; type: nucleic-acid assay

SMILES	Activity (Nucleic Acid [1])	Activity (Nucleic Acid [3])	viability at 24 h, 250 µM [5]	Kapp (Nucleic Acid [6])	viability at 24 h, 250 µM [9]	also measured
COC(=O)[C@H](C)NC(=O)[C@H](CC(C)C)NC(=O)[C@H](C)NC(=O)[C@H](CC(C)C)NC(=O)[C@H](C)NC(=O)[C@H](CC(C)C)NC(=O)CN1CCCNCCCNCCC1 (HELM PEPTIDE1{[O=C(CN1CCCNCCCNCCC1)[*:2]].L.A.L.A.L.A.[CO[*:1]]}$$$$V2.0)	inactive	–	–	–	–	–
COC(=O)[C@H](Cc1ccccc1)NC(=O)[C@H](CC(C)C)NC(=O)[C@H](C)NC(=O)[C@H](CC(C)C)NC(=O)[C@H](C)NC(=O)[C@H](CC(C)C)NC(=O)CN1CCCNCCCNCCC1 (HELM PEPTIDE1{[O=C(CN1CCCNCCCNCCC1)[*:2]].L.A.L.A.L.F.[CO[*:1]]}$$$$V2.0)	–	208 nm	83%	1.4 ×10⁵ /M	78%	Activity (Nucleic Acid [2]): inactive; Activity (Nucleic Acid [4]): Active; Activity (Nucleic Acid [7]): Active; Activity (Nucleic Acid [8]): 20 nm
COC(=O)CNC(=O)[C@H](CC(C)C)NC(=O)[C@H](C)NC(=O)[C@H](CC(C)C)NC(=O)[C@H](C)NC(=O)[C@H](CC(C)C)NC(=O)CN1CCCNCCCNCCC1 (HELM PEPTIDE1{[O=C(CN1CCCNCCCNCCC1)[*:2]].L.A.L.A.L.G.[CO[*:1]]}$$$$V2.0)	inactive	–	–	–	–	–
COC(=O)[C@H](CC(C)C)NC(=O)[C@H](CC(C)C)NC(=O)[C@H](C)NC(=O)[C@H](CC(C)C)NC(=O)[C@H](C)NC(=O)[C@H](CC(C)C)NC(=O)CN1CCCNCCCNCCC1 (HELM PEPTIDE1{[O=C(CN1CCCNCCCNCCC1)[*:2]].L.A.L.A.L.L.[CO[*:1]]}$$$$V2.0)	–	174 nm	97%	1.9 ×10⁵ /M	96%	Activity (Nucleic Acid [2]): inactive; Activity (Nucleic Acid [10]): 30 nm; Activity (Nucleic Acid [11]): Active; Activity (Nucleic Acid [12]): Active
COC(=O)[C@H](CO)NC(=O)[C@H](CC(C)C)NC(=O)[C@H](C)NC(=O)[C@H](CC(C)C)NC(=O)[C@H](C)NC(=O)[C@H](CC(C)C)NC(=O)CN1CCCNCCCNCCC1 (HELM PEPTIDE1{[O=C(CN1CCCNCCCNCCC1)[*:2]].L.A.L.A.L.S.[CO[*:1]]}$$$$V2.0)	inactive	–	–	–	–	–
COC(=O)[C@@H](NC(=O)[C@H](CC(C)C)NC(=O)[C@H](C)NC(=O)[C@H](CC(C)C)NC(=O)[C@H](C)NC(=O)[C@H](CC(C)C)NC(=O)CN1CCCNCCCNCCC1)C(C)C (HELM PEPTIDE1{[O=C(CN1CCCNCCCNCCC1)[*:2]].L.A.L.A.L.V.[CO[*:1]]}$$$$V2.0)	inactive	–	–	–	–	–
COC(=O)[C@H](Cc1c[nH]c2ccccc12)NC(=O)[C@H](CC(C)C)NC(=O)[C@H](C)NC(=O)[C@H](CC(C)C)NC(=O)[C@H](C)NC(=O)[C@H](CC(C)C)NC(=O)CN1CCCNCCCNCCC1 (HELM PEPTIDE1{[O=C(CN1CCCNCCCNCCC1)[*:2]].L.A.L.A.L.W.[CO[*:1]]}$$$$V2.0)	–	196 nm	85%	1.2 ×10⁵ /M	80%	Activity (Nucleic Acid [4]): Active; Activity (Nucleic Acid [7]): Active; Activity (Nucleic Acid [8]): 36 nm; Activity (Nucleic Acid [13]): inactive
COC(=O)[C@H](Cc1ccc(O)cc1)NC(=O)[C@H](CC(C)C)NC(=O)[C@H](C)NC(=O)[C@H](CC(C)C)NC(=O)[C@H](C)NC(=O)[C@H](CC(C)C)NC(=O)CN1CCCNCCCNCCC1 (HELM PEPTIDE1{[O=C(CN1CCCNCCCNCCC1)[*:2]].L.A.L.A.L.Y.[CO[*:1]]}$$$$V2.0)	inactive	–	–	–	–	–
